Test results taken from ChEMBL document CHEMBL4177583, “1-Hydroxypyrido[2,3-d]pyrimidin-2(1H)-ones as novel selective HIV integrase inhibitors obtained via privileged substructure-based compound libraries” (Bioorg Med Chem, 2017).
Active and inactive are the calls of the source. The calls are words filed in the database; no cut-off is given here.

Legend:
[1] = (§1) Cytotoxic activity against mock-infected human MT4 cellls assessed as reduction in cell viability by MTT assay; assay type: cell-based; conditions: mock-infected MT4 cells
Outline: (§2)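 Mock-infected MT-4 cells (6×10^5 cells/mL) run in parallel with infected wells. Compounds tested as serial five-fold dilutions in triplicate. Viability read by MTT at 540/690 nm after 5 days, using the median OD of two or three wells. CC50 is the concentration reducing mock-infected cell viability by 50%. '>' marks the highest concentration tested that was non-cytotoxic.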

[2] = tested on: Human immunodeficiency virus 1; assay: Antiviral activity against HIV1 3B infected in human MT4 cells assessed as inhibition of viral-induced cytopathic effect by MTT assay; assay type: functional, organism-based
Outline: (§3)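 MT-4 cells resuspended at 6×10^5 cells/mL and infected with HIV-1 IIIB or HIV-2 ROD at 100-300 CCID50. Compounds tested as serial five-fold dilutions in triplicate wells. Viability read by MTT reduction at 540 and 690 nm after 5 days. Median OD of two or three wells used. EC50 is the concentration giving 50% protection from viral cytopathicity.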

[3] = tested on: Human immunodeficiency virus 2; assay: Antiviral activity against HIV2 ROD […] infected in human MT4 cells assessed as inhibition of viral-induced cytopathic effect by MTT assay; assay type: functional, organism-based, ISOLATE ROD; outline: as §3
[4] = Selectivity index, ratio of CC50 for cytotoxic activity against mock-infected human MT4 cells to EC50 for antiviral activity against HIV1 3B infected in human MT4 cells; assay type: toxicity, cell-based; conditions: mock-infected (CC50) and HIV1 3B infected (EC50)
Outline: (§4)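 SI calculated as CC50 (mock-infected MT-4, MTT, 5 days) divided by EC50 against HIV-1 IIIB or HIV-2 ROD in MT-4 cells measured in the same MTT cytoprotection assay.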

[5] = Selectivity index, ratio of CC50 for cytotoxic activity against mock-infected human MT4 cells to EC50 for antiviral activity against HIV2 ROD […] infected in human MT4 cells; assay type: toxicity, cell-based; conditions: mock-infected (CC50) and HIV2 ROD infected (EC50); outline: as §4
MT4 = assay: as §1; assay type: cell-based; conditions: mt4; outline: as §2
[6] = target: Human immunodeficiency virus type 1 reverse transcriptase (Human immunodeficiency virus 1) (UniProt Q72547); assay: Inhibition of RNase H inhibition activity of HIV-1 BH10 reverse transcriptase expressed in Escherichia coli at 100 uM pre-incubated for 5 mins before [32P]-labeled template primer 31Trna/21P addition by polyacrylamide gel electrophoresis method
Outline: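 Recombinant WT HIV-1 BH10 RT (20-40 nM) preincubated with compound for 5 min at 37°C. Buffer: 50 mM Tris-HCl pH 8.0, 50 mM NaCl, 5 mM MgCl2, 5% DMSO. Reactions started with 25 nM 5'-[32P]-labeled 31Trna/21P template-primer. Sampled from 0 to 4 min at 37°C, quenched with EDTA/formamide, and resolved by denaturing PAGE.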

[7] = Human immunodeficiency virus 1, 3B, MT4
[8] = Human immunodeficiency virus 2, ISOLATE ROD, MT4

SMILES | CC50 [1] [µM] | EC50 [2, 7] [µM] | EC50 [3, 8] [µM] | selectivity ratio [4] | selectivity ratio [5] | CC50 (MT4) [µM] | EC50 [2] [µM] | EC50 [3] [µM] | inhibition [6]
Cc1nnc(C(=O)NC(C)(C)c2nc(C(=O)NCc3ccc(F)cc3)c(O)c(=O)n2C)o1 | > 55.8 | 0.0078 | 0.011 |  |  |  |  |  | 
O=C(Cn1cc(-c2cccc(Nc3nc(=O)n(O)c4ncccc34)c2)nn1)Nc1ccccc1 | > 275 | 26.8 | > 275 | > 10 | 1 |  |  |  | 
COc1cc2c(cc1Cc1cccc(Cl)c1F)c(=O)c(C(=O)O)cn2[C@H](CO)C(C)C | 6.3 | 0.0023 | 0.0038 |  |  |  |  |  | 
O=c1nc(Nc2cccc(-c3cn(-c4cccc5ccccc45)nn3)c2)c2cccnc2n1O | > 279 | 27.1 | 69.4 | > 10 | > 4 |  |  |  | 
Cc1nnc(C(=O)NC(C)(C)c2nc(C(=O)NCc3ccc(F)cc3)c(O)c(=O)n2C)o1 [RALTEGRAVIR POTASSIUM] |  |  |  |  |  | > 51.8 | 0.0077 | 0.016 | 
Cc1ccc(Cn2cc(-c3ccccc3Nc3nc(=O)n(O)c4ncccc34)nn2)cc1 | 1.1 | > 1.1 | > 1.1 | < 1 | < 1 |  |  |  | 
Cc1cccc(Cn2cc(Cn3c(=O)n(O)c(=O)c4cc(Br)ccc43)nn2)c1 | 24 | > 24 | > 24 | < 1 | < 1 |  |  |  | 
O=C(Cn1cc(-c2cccc(Nc3nc(=O)n(O)c4ncccc34)c2)nn1)Nc1ccc(C(F)(F)F)cc1 | > 239 | > 239 | > 239 | 1 | 1 |  |  |  | 
O=c1c2cc(Br)ccc2n(Cc2cn(Cc3ccccc3Cl)nn2)c(=O)n1O | 22.3 | > 22.3 | > 22.3 | < 1 | < 1 |  |  |  | 
O=C(Cn1cc(-c2cccc(Nc3nc(=O)n(O)c4ncccc34)c2)nn1)c1ccc(F)cc1 | > 273 | 3 | > 273 | > 91 | 1 |  |  |  | 
O=c1nc(Nc2cccc(-c3cn(Cc4ccc(F)cc4)nn3)c2)c2cccnc2n1O | > 291 | 0.92 | 2.82 | > 318 | > 103 |  |  |  | 
O=c1c2cc(Br)ccc2n(Cc2cn(Cc3ccc(Cl)cc3)nn2)c(=O)n1O | 24.1 | > 24.1 | > 24.1 | < 1 | < 1 |  |  |  | 
O=c1nc(Nc2cccc(-c3cn(CCc4ccccc4)nn3)c2)c2cccnc2n1O | > 294 | 9.5 | 14.6 | > 31 | > 20 |  |  |  | 
O=c1c2cc(Br)ccc2n(Cc2cn(Cc3ccc(F)cc3)nn2)c(=O)n1O | 25.1 | > 25.1 | > 25.1 | < 1 | < 1 |  |  |  | Active
O=C(Cn1cc(-c2cccc(Nc3nc(=O)n(O)c4ncccc34)c2)nn1)Nc1ccc(F)cc1 | > 265 | 232 | > 265 | > 1 | 1 |  |  |  | 
O=c1nc(Nc2cccc(-c3cn(CCCc4ccccc4)nn3)c2)c2cccnc2n1O | 239 | 26.1 | > 239 | 9 | < 1 |  |  |  | 
O=c1c2cc(Br)ccc2n(Cc2cn(Cc3ccc(F)c(F)c3)nn2)c(=O)n1O | 24.7 | > 24.7 | > 24.7 | < 1 | < 1 |  |  |  | 
O=c1c2cc(Br)ccc2n(Cc2cn(Cc3ccc(Br)cc3)nn2)c(=O)n1O | 21.8 | > 21.8 | > 21.8 | < 1 | < 1 |  |  |  | 
O=c1c2cc(Br)ccc2n(Cc2cn(Cc3ccccc3)nn2)c(=O)n1O | 23.7 | > 23.7 | > 23.7 | < 1 | < 1 |  |  |  | 
O=c1c2cc(Br)ccc2n(Cc2cn(Cc3ccc([N+](=O)[O-])cc3)nn2)c(=O)n1O | 22.4 | > 22.4 | > 22.4 | < 1 | < 1 |  |  |  | 
O=c1nc(Nc2ccccc2-c2cn(Cc3ccc(F)cc3)nn2)c2cccnc2n1O | 2.7 | > 2.7 | > 2.7 | < 1 | < 1 |  |  |  | 
Cc1ccccc1Cn1cc(Cn2c(=O)n(O)c(=O)c3cc(Br)ccc32)nn1 | 17.8 | > 17.8 | > 17.8 | < 1 | < 1 |  |  |  | 
O=c1c2cc(Br)ccc2n(Cc2cn(Cc3cccc(F)c3)nn2)c(=O)n1O | 24.9 | > 24.9 | > 24.9 | < 1 | < 1 |  |  |  | 
